Measurements published in ChEMBL document CHEMBL1159061, “Synthesis and biological properties of iron chelators based on a bis-2-(2-hydroxy-phenyl)-thiazole-4-carboxamide or -thiocarboxamide (BHPTC) scaffold” (Bioorg Med Chem, 2010).
pIC50: −log10 of the molar value. Calls of active or inactive are those of the source. The rule behind the calls is not given here.

What was measured:
[1] = Induction of iron chelating activity by calcein fluorescence assay; assay type: physicochemical
How it was run: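 Cell-free calcein assay in 20 mM HEPES, 150 mM NaCl, pH 7.3, at 20 °C with orbital stirring. Calcein was quenched with iron(III) for 6 h to maximal quenching. Fluorescence recovery (ex 485/em 520 nm) was followed for 1 h at various chelator concentrations, and the initial dequenching rate was derived from the kinetics. Three independent experiments.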

[2] = Antiproliferative activity against human HepaRG cells after 72 hrs by MTT assay; assay type: functional, cell-based
How it was run: (§1)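 Proliferating HepaRG cells at day 4 (seeded at 2.5×10⁴/cm² in William's E, 10% FCS, insulin, glutamine, hydrocortisone) were exposed for 72 h to a concentration series, with or without added iron(III) as each line states. Viability was read by MTT (0.5 mg/L as printed) for 3 h in serum-free medium, DMSO-solubilized formazan at 535 nm, expressed as % of control SDH activity.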

[3] = tested on: HepaRG; assay: Cytotoxicity against human HepaRG cells assessed as increase in extracellular LDH release at >100 uM after 72 hrs in presence of iron(3); assay type: functional, cell-based
[4] = tested on: KB; assay: Antiproliferative activity against human KB cells at 10 uM after 72 hrs by MTS assay; assay type: functional
How it was run: (§2)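 Cells grown under 5% CO2: KB and HepG2 in DMEM with 10% FCS, penicillin, streptomycin and fungizone; HCT116, HT29, HCT15, MCF7, MCF7R, SK-OV3, PC-3, A549, HL60, K562 and SF268 in RPMI. Cells were plated in 96-well plates and dosed 24 h later from DMSO stocks (controls 1% DMSO final). After 72 h, MTS was added for 3 h at 37 °C and absorbance read at 490 nm. Inhibition = (1 − OD treated/OD control)×100, in triplicate.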

[5] = tested on: KB; assay: Antiproliferative activity against human KB cells at 1 uM after 72 hrs by MTS assay; assay type: functional; how it was run: as §2
[6] = tested on: HCT-116; assay: Antiproliferative activity against human HCT116 cells at 10 uM after 72 hrs by MTS assay; assay type: functional; conditions: HCT-116, 72 h; how it was run: as §2
[7] = tested on: HCT-116; assay: Antiproliferative activity against human HCT116 cells at 1 uM after 72 hrs by MTS assay; assay type: functional; conditions: HCT-116, 72 h; how it was run: as §2
[8] = tested on: HT-29; assay: Antiproliferative activity against human HT-29 cells at 10 uM after 72 hrs by MTS assay; assay type: functional; conditions: HT-29, 72 h; how it was run: as §2
[9] = tested on: HT-29; assay: Antiproliferative activity against human HT-29 cells at 1 uM after 72 hrs by MTS assay; assay type: functional; conditions: HT-29, 72 h; how it was run: as §2
[10] = tested on: HCT-15; assay: Antiproliferative activity against human HCT15 cells at 10 uM after 72 hrs by MTS assay; assay type: functional; conditions: HCT-15, 72 h; how it was run: as §2
[11] = tested on: HCT-15; assay: Antiproliferative activity against human HCT15 cells at 1 uM after 72 hrs by MTS assay; assay type: functional; conditions: HCT-15, 72 h; how it was run: as §2
[12] = tested on: MCF7; assay: Antiproliferative activity against human MCF7 cells at 10 uM after 72 hrs by MTS assay; assay type: functional; conditions: MCF7, 72 h; how it was run: as §2
[13] = tested on: MCF7; assay: Antiproliferative activity against human MCF7 cells at 1 uM after 72 hrs by MTS assay; assay type: functional; conditions: MCF7, 72 h; how it was run: as §2
[14] = tested on: MCF7; assay: Antiproliferative activity against doxorubicin-resistant human MCF7 cells at 10 uM after 72 hrs by MTS assay; assay type: functional; conditions: MCF7, 72 h; how it was run: as §2
[15] = tested on: MCF7; assay: Antiproliferative activity against doxorubicin-resistant human MCF7 cells at 1 uM after 72 hrs by MTS assay; assay type: functional; conditions: MCF7, 72 h; how it was run: as §2
[16] = tested on: A549; assay: Antiproliferative activity against human A549 cells at 10 uM after 72 hrs by MTS assay; assay type: functional; conditions: A549, 72 h; how it was run: as §2
[17] = tested on: A549; assay: Antiproliferative activity against human A549 cells at 1 uM after 72 hrs by MTS assay; assay type: functional; conditions: A549, 72 h; how it was run: as §2
[18] = tested on: PC-3; assay: Antiproliferative activity against human PC3 cells at 10 uM after 72 hrs by MTS assay; assay type: functional; conditions: PC-3, 72 h; how it was run: as §2
[19] = tested on: PC-3; assay: Antiproliferative activity against human PC3 cells at 1 uM after 72 hrs by MTS assay; assay type: functional; conditions: PC-3, 72 h; how it was run: as §2
[20] = tested on: SF-268; assay: Antiproliferative activity against human SF268 cells at 10 uM after 72 hrs by MTS assay; assay type: functional; conditions: SF-268, 72 h; how it was run: as §2
[21] = tested on: SF-268; assay: Antiproliferative activity against human SF268 cells at 1 uM after 72 hrs by MTS assay; assay type: functional; conditions: SF-268, 72 h; how it was run: as §2
[22] = tested on: SK-OV-3; assay: Antiproliferative activity against human SKOV3 cells at 10 uM after 72 hrs by MTS assay; assay type: functional; conditions: SK-OV-3, 72 h; how it was run: as §2
[23] = tested on: SK-OV-3; assay: Antiproliferative activity against human SKOV3 cells at 1 uM after 72 hrs by MTS assay; assay type: functional; conditions: SK-OV-3, 72 h; how it was run: as §2
[24] = tested on: HL-60; assay: Antiproliferative activity against human HL60 cells at 10 uM after 72 hrs by MTS assay; assay type: functional; conditions: HL-60, 72 h; how it was run: as §2
[25] = tested on: HL-60; assay: Antiproliferative activity against human HL60 cells at 1 uM after 72 hrs by MTS assay; assay type: functional; conditions: HL-60, 72 h; how it was run: as §2
[26] = tested on: K562; assay: Antiproliferative activity against human K562 cells at 10 uM after 72 hrs by MTS assay; assay type: functional; conditions: K562, 72 h; how it was run: as §2
[27] = tested on: K562; assay: Antiproliferative activity against human K562 cells at 1 uM after 72 hrs by MTS assay; assay type: functional; conditions: K562, 72 h; how it was run: as §2
[28] = tested on: HepG2; assay: Antiproliferative activity against human HepG2 cells at 10 uM after 72 hrs by MTS assay; assay type: functional; conditions: HepG2, 72 h; how it was run: as §2
[29] = tested on: HepG2; assay: Antiproliferative activity against human HepG2 cells at 1 uM after 72 hrs by MTS assay; assay type: functional; conditions: HepG2, 72 h; how it was run: as §2
[30] = tested on: Hepatocyte; assay: Cytoprotective activity in human hepatocytes assessed as inhibition of FeNTA-induced increase in extracellular LDH activity relative to control; assay type: functional; parameters: scale not given: the % may be the effect or the level left
[31] = Antiproliferative activity against human HepaRG cells after 72 hrs by MTT assay in presence of iron(3); assay type: functional, cell-based; how it was run: as §1

## O=C(O)c1ccc(O)c(-c2nc(C(=S)NCCOCCOCCNC(=S)c3csc(-c4cc(C(=O)O)ccc4O)n3)cs2)c1
[1]
  pIC50: 7.15
[2]
  pIC50: 3.94
[3]
  Activity: Active
[4]
  inhibition at 10 µM: 0%
[5]
  inhibition at 1 µM: 0%
[6]
  inhibition at 10 µM: 0%
[7]
  inhibition at 1 µM: 0%
[8]
  inhibition at 10 µM: 0%
[9]
  inhibition at 1 µM: 0%
[10]
  inhibition at 10 µM: 8%
[11]
  inhibition at 1 µM: 0%
[12]
  inhibition at 10 µM: 0%
[13]
  inhibition at 1 µM: 0%
[14]
  inhibition at 10 µM: 1%
[15]
  inhibition at 1 µM: 0%
[16]
  inhibition at 10 µM: 7%
[17]
  inhibition at 1 µM: 0%
[18]
  inhibition at 10 µM: 0%
[19]
  inhibition at 1 µM: 0%
[20]
  inhibition at 10 µM: 5%
[21]
  inhibition at 1 µM: 0%
[22]
  inhibition at 10 µM: 2%
[23]
  inhibition at 1 µM: 3%
[24]
  inhibition at 10 µM: 0%
[25]
  inhibition at 1 µM: 0%
[26]
  inhibition at 10 µM: 2%
[27]
  inhibition at 1 µM: 0%
[28]
  inhibition at 10 µM: 0%
[29]
  inhibition at 1 µM: 0%

## O=C(O)c1ccc(O)c(-c2nc(C(=O)NCCOCCOCCNC(=O)c3csc(-c4cc(C(=O)O)ccc4O)n3)cs2)c1
[2]
  pIC50: 3.92
[3]
  Activity: Active
[4]
  inhibition at 10 µM: 2%
[5]
  inhibition at 1 µM: 0%
[6]
  inhibition at 10 µM: 0%
[7]
  inhibition at 1 µM: 0%
[8]
  inhibition at 10 µM: 1%
[9]
  inhibition at 1 µM: 0%
[10]
  inhibition at 10 µM: 0%
[11]
  inhibition at 1 µM: 0%
[12]
  inhibition at 10 µM: 0%
[13]
  inhibition at 1 µM: 0%
[14]
  inhibition at 10 µM: 2%
[15]
  inhibition at 1 µM: 0%
[16]
  inhibition at 10 µM: 0%
[17]
  inhibition at 1 µM: 1%
[18]
  inhibition at 10 µM: 8%
[19]
  inhibition at 1 µM: 0%
[20]
  inhibition at 10 µM: 0%
[21]
  inhibition at 1 µM: 0%
[22]
  inhibition at 10 µM: 7%
[23]
  inhibition at 1 µM: 4%
[24]
  inhibition at 10 µM: 0%
[25]
  inhibition at 1 µM: 0%
[26]
  inhibition at 10 µM: 9%
[27]
  inhibition at 1 µM: 0%
[28]
  inhibition at 10 µM: 0%
[29]
  inhibition at 1 µM: 0%
[30]
  Activity: 179%

## CC(=O)N(O)CCCCCNC(=O)CCC(=O)N(O)CCCCCNC(=O)CCC(=O)N(O)CCCCCN [DEFEROXAMINE]
[1]
  pIC50: 5.36
[2]
  pIC50: 4.30
[31]
  pIC50: 4.15
[4]
  inhibition at 10 µM: 16%
[5]
  inhibition at 1 µM: 0%
[6]
  inhibition at 10 µM: 20%
[7]
  inhibition at 1 µM: 0%
[8]
  inhibition at 10 µM: 42%
[9]
  inhibition at 1 µM: 0%
[10]
  inhibition at 10 µM: 46%
[11]
  inhibition at 1 µM: 0%
[12]
  inhibition at 10 µM: 0%
[13]
  inhibition at 1 µM: 0%
[14]
  inhibition at 10 µM: 9%
[15]
  inhibition at 1 µM: 0%
[16]
  inhibition at 10 µM: 50%
[17]
  inhibition at 1 µM: 2%
[18]
  inhibition at 10 µM: 44%
[19]
  inhibition at 1 µM: 1%
[20]
  inhibition at 10 µM: 33%
[21]
  inhibition at 1 µM: 0%
[22]
  inhibition at 10 µM: 52%
[23]
  inhibition at 1 µM: 5%
[24]
  inhibition at 10 µM: 0%
[25]
  inhibition at 1 µM: 0%
[26]
  inhibition at 10 µM: 0%
[27]
  inhibition at 1 µM: 0%
[28]
  inhibition at 10 µM: 0%
[29]
  inhibition at 1 µM: 0%
[30]
  Activity: 162%
